The nature of test [1]: SK-BR-3 cell growth inhibitors, pilot screen, 24 h, human (AID 572;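 active = viability at or below 10% of carrier control in both of two separate runs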;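 note: compound exposure lasted between 18 and 24 h rather than exactly 24 h; 100% = carrier-treated control wells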). The following applies: SK-BR-3 viability, CellTiter-Glo luminescence, at 10 µM, stronger effect = lower value. (Cellular ATP, detected with luciferase, serves as a proxy for viable cell number.)
Test [2] in a line: HUVEC growth inhibition – cell-based, human, primary screen (AID 575;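 active = viability at or below 30% in both replicate assays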;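 note: 100% = median of untreated cell wells with 0.1% DMSO on each plate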). The following applies: HUVEC proliferation, CellTiter-Glo luminescence, 72 h; at 10 µM; stronger effect = lower value. The method, boiled down: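 system = HUVEC primary cells | amount = 1250 cells/well | buffer or medium = supplemented EBM, 2% fetal bovine serum | dosing = single-point 10 µM, DMSO 0.1% final | times = 72 h compound incubation | detection = CTG luminescence | read-out = % viability relative to median vehicle-well signal on each plate | control set = vehicle and MePR control wells | format = collagen-coated 384-well format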

Test [3] is described as follows: growth inhibitors of H69AR lung tumor, primary screen, human, duplicate replicates (AID 580).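 Note: 100% = mean luminescence of untreated wells and 0% = no signal.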 The following applies: H69AR lung tumor cells viability, ATP luminescence, 72 h; at 10 µM; stronger effect = lower value.
Test [4] in a line: reversal of MRP1-mediated doxorubicin resistance, pilot screen, H69AR cells, doxorubicin co-treatment (AID 601;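 active = viability loss from added drug above about 55%, and viability with drug at most 40%, in both replicates, limit read from the data, passing the limit was not always enough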). The following applies: CellTiter-Glo, 72 h, at 10 µM; for differential viability (reversal): stronger effect = higher value.
Test [5] in a line: 384-well plate pilot, post-Golgi transport modulator project, inhibition of yeast transport mutant growth (AID 636; in the data active = inhibition above about 31%). Particulars: absorbance 615 nm, about 18 h, stronger effect = higher value.
Test [6] in a line: growth suppression of yeast trafficking mutant, preliminary HTS, modulators of trafficking downstream of Golgi apparatus project, 1536-format plate, OD 615 nm (AID 637; in the data active = inhibition above about 30%). The following applies: yeast transport mutant growth, absorbance 615 nm, 18 h; stronger effect = higher value.
[7] abbreviates: H69AR cells + 2 uM doxorubicin, measured here: viability with 2 uM doxorubicin, stronger effect = lower value.
Where [8] appears, read: H69AR cells, compound alone cytotoxicity.

Active and inactive are the calls of the source.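 Rule for the calls, unless noted: active = viability at or under a set limit in both replicates, limit being median viability minus 3 SD (cut at about 48% in these data, passing the limit was not always enough); inconclusive = at or under the limit in just one replicate; inactive = at or above the limit in both replicates.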

This passage reports viability, differential viability (reversal) and inhibition results from PubChem BioAssay.

Usually viability stands for a read-out of living cells in per cent, often relative to untreated cells. One may read the inhibition as the change of the read-out against control, counted positive when it falls. With `CC(=O)Nc1cc(NC(C)=O)cc(C(=O)OCC(=O)N2CC(C)OC(C)C2)c1` (stereo unspecified), the viability in test [1] is 94% (inactive); in test [2], 99.9% (inactive); in test [3] it was 102% (inactive); in test [4] (setting [7]), 94.1%; in test [4] (setting [8]) it was 102%. Besides, the differential viability (reversal) in test [4] (H69AR cells + 2 uM doxorubicin) is 8.29% (inactive). Also, the inhibition in test [5] was -6.62% (inactive); in test [6], -3.64% (inactive).
`Cc1cccc(NC(=O)C2CCCN2C(=O)OCC(C)C)c1C` (stereo unspecified): the viability in test [1] was 96% (inactive); in test [2], 108% (inactive); in test [3], 92% (inactive); in test [4] (setting [7]), 83.5%; in test [4] (setting [8]) it was 92%. The differential viability (reversal) in test [4] (H69AR cells + 2 uM doxorubicin) is 8.52% (inactive). For the same compound, the inhibition was -4.86% (inactive) in test [5] and -3.82% (inactive) in test [6].
`CCOc1cc(/C=N/n2cnnc2)cc(Br)c1O`: the viability in test [1] is 104% (inactive); in test [2], 103% (inactive); in test [3], 83.3% (inactive); in test [4] (setting [7]) it was 91.8%; in test [4] (setting [8]), 83.3%. For the same compound, the differential viability (reversal) in test [4] (H69AR cells + 2 uM doxorubicin) was -8.45% (inactive). Moreover, the inhibition is -2.37% (inactive) in test [5] and 8.33% (inactive) in test [6].
For `COC(=O)CCC(NC(=O)c1cc(-c2ccc3c(c2)OCCO3)oc1C)C(=O)OC` (stereo unspecified), the viability is 91% (inactive) in test [1]; 74.8% (inactive) in test [2]; 85.3% (inactive) in test [3]; 81.9% in test [4] (setting [7]); 85.3% in test [4] (setting [8]). Besides, in test [4] (H69AR cells + 2 uM doxorubicin), the differential viability (reversal) was 3.48% (inactive). Moreover, the values for the inhibition in test [5] and in test [6] were -6.44% (inactive) and 0.81% (inactive), respectively.
`C1COC(NC(C2CC2)C2CC2)=N1`: the viability is 94% (inactive) in test [1]; 77.3% (inactive) in test [2]; 84.9% (inactive) in test [3]; 79.6% in test [4] (setting [7]); 84.9% in test [4] (setting [8]). For the same compound, the differential viability (reversal) in test [4] (H69AR cells + 2 uM doxorubicin) was 5.27% (inactive). The inhibition in test [5] is -1.3% (inactive); in test [6], -5.17% (inactive).
On to `Cc1ccc2[nH]c(=O)c(-c3noc(-c4ccncc4)n3)cc2c1`, for which the viability was 104% (inactive) in test [1]; 113% (inactive) in test [2]; 98.7% (inactive) in test [3]; 94% in test [4] (setting [7]); 98.7% in test [4] (setting [8]). In addition, in test [4] (H69AR cells + 2 uM doxorubicin), the differential viability (reversal) was 4.67% (inactive). In addition, the inhibition in test [5] was -8.11% (inactive); in test [6], 6.18% (inactive).
In the case of `CCCCc1c(O)nc(SCC(=O)Nc2ccc3c(c2)CCC3)[nH]c1=O`, the viability in test [1] is 96% (inactive); in test [2], 79.7% (inactive); in test [3], 94.8% (inactive); in test [4] (setting [7]) it was 83.9%; in test [4] (setting [8]), 94.8%. For the same compound, the differential viability (reversal) in test [4] (H69AR cells + 2 uM doxorubicin) is 10.9% (inactive). Besides, the inhibition in test [5] is -3.73% (inactive); in test [6], -2.91% (inactive).
On to `CCOC(=O)C1CCN(C(=O)CCCCn2c(=O)[nH]c3ccccc3c2=O)CC1`, for which the viability is 90% (inactive) in test [1]; 114% (inactive) in test [2]; 101% (inactive) in test [3]; 94.9% in test [4] (setting [7]); 101% in test [4] (setting [8]). Moreover, the differential viability (reversal) in test [4] (H69AR cells + 2 uM doxorubicin) is 6.14% (inactive). Further, the results for the inhibition in test [5] and in test [6] were 3.77% (inactive) and 2.62% (inactive), respectively.
For `NC(CO)C(=O)NNCc1ccc(O)c(O)c1O` (stereo unspecified), the viability in test [1] was 97% (inactive); in test [2], 82.9% (inactive); in test [3], 98.7% (inactive); in test [4] (setting [7]) it was 90.5%; in test [4] (setting [8]), 98.7%. In addition, the differential viability (reversal) in test [4] (H69AR cells + 2 uM doxorubicin) is 8.12% (inactive). Also, the inhibition was -3.51% (inactive) in test [5] and -2.67% (inactive) in test [6].
For `Cc1cn2c(-c3ccncc3)nnc2s1`, the viability is 144% (inactive) in test [1]; 87.4% (inactive) in test [2]; 99.8% (inactive) in test [3]; 92.7% in test [4] (setting [7]); 99.8% in test [4] (setting [8]). The differential viability (reversal) in test [4] (H69AR cells + 2 uM doxorubicin) is 7.13% (inactive). The inhibition is -1.23% (inactive) in test [5] and 3.55% (inactive) in test [6].
For `O=C(CN(Cc1ccc(F)cc1)C(=O)c1ccco1)NCc1ccc(F)cc1`, the viability is 104% (inactive) in test [1]; 112% (inactive) in test [2]; 94.1% (inactive) in test [3]; 75.6% in test [4] (setting [7]); 94.1% in test [4] (setting [8]). Further, the differential viability (reversal) in test [4] (H69AR cells + 2 uM doxorubicin) is 18.5% (inactive). In addition, the results for the inhibition in test [5] and in test [6] were -8% (inactive) and -6.91% (inactive), respectively.
For the compound `CC(OC(=O)c1ccco1)C(=O)NCc1cccs1` (stereo unspecified), the viability was 119% (inactive) in test [1]; 90.3% (inactive) in test [2]; 97.4% (inactive) in test [3]; 103% in test [4] (setting [7]); 97.4% in test [4] (setting [8]). Moreover, the differential viability (reversal) in test [4] (H69AR cells + 2 uM doxorubicin) is -5.53% (inactive). Besides, the inhibition in test [5] was -4.25% (inactive); in test [6], -4.55% (inactive).
As for `O=C(NCCC1=CCCCC1)C1CCN(S(=O)(=O)c2cnc[nH]2)CC1`, the viability in test [1] is 83% (inactive); in test [2] it was 111% (inactive); in test [3] it was 104% (inactive); in test [4] (setting [7]) it was 88.1%; in test [4] (setting [8]), 104%. Moreover, in test [4] (H69AR cells + 2 uM doxorubicin), the differential viability (reversal) is 15.5% (inactive). The inhibition in test [5] is -5.6% (inactive); in test [6], -1.27% (inactive).
Regarding `CC1CCN(S(=O)(=O)c2ccc(Br)s2)CC1`, the viability in test [1] was 98% (inactive); in test [2], 91.1% (inactive); in test [3], 87.5% (inactive); in test [4] (setting [7]), 81.1%; in test [4] (setting [8]), 87.5%. The differential viability (reversal) in test [4] (H69AR cells + 2 uM doxorubicin) was 6.46% (inactive). The inhibition is -2.6% (inactive) in test [5] and -1.8% (inactive) in test [6].
On to `COc1cccc(NC(=O)N(Cc2ccco2)C(C)c2cccs2)c1` (stereo unspecified), for which the viability in test [1] is 92% (inactive); in test [2], 88.9% (inactive); in test [3], 89.8% (inactive); in test [4] (setting [7]), 73%; in test [4] (setting [8]) it was 89.8%. In addition, the differential viability (reversal) in test [4] (H69AR cells + 2 uM doxorubicin) was 16.8% (inactive). The values for the inhibition in test [5] and in test [6] were -0.52% (inactive) and -4.1% (inactive), respectively.
Regarding `COc1ccc(CCN(Cc2cc3cccc(C)c3[nH]c2=O)C(=O)N2CCCC2)cc1OC`, the viability in test [1] is 106% (inactive); in test [2], 104% (inactive); in test [3], 98.8% (inactive); in test [4] (setting [7]), 97.3%; in test [4] (setting [8]), 98.8%. Further, the differential viability (reversal) in test [4] (H69AR cells + 2 uM doxorubicin) was 1.51% (inactive). The inhibition in test [5] was -2.6% (inactive); in test [6] it was -0.36% (inactive).
For the compound `CC(C)c1cc(C(=O)Nc2cccnc2)no1`, the viability in test [1] was 110% (inactive); in test [2] it was 105% (inactive); in test [3], 97.3% (inactive); in test [4] (setting [7]) it was 98.2%; in test [4] (setting [8]), 97.3%. Besides, the differential viability (reversal) in test [4] (H69AR cells + 2 uM doxorubicin) is -0.865% (inactive). Also, the inhibition was -7.73% (inactive) in test [5] and -0.18% (inactive) in test [6].
